Source: PubChem (several laboratories)
Shown are actives, neighbours in structure and some others; about 5.1% of the full set was active somewhere.
APP 5'UTR act: activates APP 5'UTR luciferase reporter; SH-SY5Y APP 5'UTR luciferase reporter, luminescence; zero percent = DMSO vehicle wells; activation, % at 2 µM; 190,000 compounds, 1% hits;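 active means activation above a set limit, based on mean plus 3 SD of controls, cut at about 140% in these data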
STAT1 blocker: inhibitors of IFN-gamma induced STAT1 signaling; NIH 3T3 STAT1-luciferase reporter, luminescence; inhibition, % at 5.5 µM; AID 920; 200,000 compounds, 0.35% hits;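 active means inhibition above a set limit, the mean inhibition across all tested compounds plus 3 SD, cut at about 34% in these data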
NF-kB neuron act: compounds increasing NF-kB expression in human neuronal cells | NF-kB reporter expression; hits give high values | fold change at 12.5 µM | 190,000 compounds, 1.6% hits; in the data active means fold change above about 3.3
STAT1 activator: activators of IFN-gamma induced STAT1 signaling. activation (% of control), % at 5.5 µM. 200,000 compounds, 2.6% hits. AID 932. NIH 3T3 STAT1-luciferase reporter, luminescence; 100% = IFN-gamma alone, no compound;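 active means activation above the screen-wide mean activation plus 3 SD, cut at about 130% in these data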
STAT3 blocker: STAT3 signaling inhibition | U3A cells, IL-6 STAT3-luciferase reporter, luminescence; host cell line lacks STAT1 | inhibition, % at 5.5 µM | 190,000 compounds, 0.89% hits | AID 862;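 active means inhibition above the mean inhibition across all screened compounds plus 3 SD, cut at about 44% in these data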
STAT3 act: increases IL-6 driven STAT3 reporter signal | U3A cells, IL-6 STAT3-luciferase reporter, luminescence; 100% = signal with IL-6 EC80 alone | activation (% of control), % at 5.6 µM | 190,000 compounds, 0.91% hits | AID 871;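 active means activation above the screen-wide mean of compound activation plus 3 SD, cut at about 130% in these data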
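Material: STAT3-luciferase reporter U3A cells; Probe or stimulus: IL-6 (33 ng/mL); Incubation: compound pre-incubation 1 h before IL-6, then 6 h stimulation at 37 °C; Technique: luminescence from STAT3-driven luciferase reporter; Evaluation: % activation versus median of IL-6-stimulated wells; Controls: IL-6-only high control.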
A number is an active result; i = inactive; nt = not tested or not shown.

SMILES | APP 5'UTR act | STAT1 blocker | NF-kB neuron act | STAT1 activator | STAT3 blocker | STAT3 act
CC(C)C(=O)Nc1ccc2oc(-c3cc(F)c(F)cc3Cl)nc2c1 | i | i | i | i | i | i
CC(C)(C)n1ncc2c(=O)n(CC(=O)Nc3ccc(Cl)cc3)cnc21 | i | i | i | i | i | i
O=C(Nc1ccccc1)C1Cc2ccccc2CN1C(=O)c1ccco1 (centres undefined) | i | i | i | 130 | i | 141
CS(=O)(=O)N1CCCC(C(=O)NCCc2ccc(Cl)cc2)C1 (centres undefined) | i | i | i | i | i | i
CC(C)(C)NC(=O)C[n+]1ccc(C(N)=O)cc1 | i | i | 6.2 | i | i | i
CC(c1ccco1)N(C(=O)COc1ccc(Cl)cc1Cl)c1ccccn1 (centres undefined) | 197 | i | 4 | i | i | i
Cc1ccc(NC(=O)c2ocnc2C)cc1Cl | i | i | i | 145 | i | i
O=C(O)c1cnc(-c2ccccc2)nc1Sc1ccc(Cl)cc1 | i | i | i | i | i | i
CN=C1S/C(=C\c2cn(C(C)=O)nc2-c2ccccc2)C(=O)N1C | i | i | nt | i | i | i
Cc1cccc(OCC(=O)O/N=C(\N)c2ccccn2)c1C | i | i | i | 138 | i | i
Cc1c(C(=O)N2CCOCC2)sc2nc(-c3ccccc3)cn12 | i | i | i | 133.9 | i | i
O=C(Nc1ccc2oc(-c3ccccc3Cl)nc2c1)c1cncc(Br)c1 | i | i | i | i | i | i
CCOc1ccc(C(=O)Nc2ccccc2-c2ccccc2)cc1Cl | i | i | i | i | i | i
Nc1cc(=O)[nH]c(SCC(=O)Nc2ccccc2Sc2ccccc2)n1 | i | i | i | i | i | i
O=C(CCN1CCOCC1)Nc1ccc2c(c1)CCC2 | i | i | i | i | i | i
CCC(=O)Nc1nc(-c2cc([N+](=O)[O-])cs2)cs1 | i | i | i | i | i | i
CNC(=O)c1sccc1S(=O)(=O)Cc1c(Cl)cccc1Cl | i | i | i | i | i | i
COc1ccccc1-c1cc(-c2cc(Cl)ccc2O)n[nH]1 | i | i | i | i | i | i
COc1ccccc1C(=O)NNC(=O)c1cccc(Cl)c1 | 142 | i | 3.6 | i | i | i
O=C1C(Nc2ccccc2)=C(NS(=O)(=O)c2ccccc2)C(=O)c2ccccc21 | i | i | i | i | i | 134
Cc1cccc(CN2CCN(C(=O)CCc3nnc(C4CCCCC4)o3)CC2)c1 | i | i | i | i | i | i
O=c1c2ccccc2ncn1CCOCCOc1ccc([N+](=O)[O-])cc1 | i | i | i | 129 | i | i
CC(C)(C)OC(=O)N/N=C/c1ccc(Br)cc1 | i | i | 4.5 | 149 | i | i
CCCn1nnc(NC(=O)c2ccc(Cl)cc2Cl)n1 | i | i | i | 131 | i | i
Fc1ccccc1N=C1NN=C(c2ccccc2)CS1 | 158 | i | 4.6 | 143 | i | i
SMILES | APP 5'UTR act | STAT1 blocker | NF-kB neuron act | STAT1 activator | STAT3 blocker | STAT3 act
CCOC(=O)C1(Cc2cccc(F)c2)CCN(C(=O)c2cnccn2)CC1 | i | i | i | i | i | i
O=C(CCc1ccccc1)Nc1ccc(F)cc1F | i | i | i | i | i | i
CC1Cc2ccccc2N1C(=O)CSc1nnc2n1C(C)(C)Cc1ccccc1-2 (centres undefined) | i | i | i | i | i | i
Cc1ccccc1NC(=O)c1ccc(NC(=O)c2ccco2)cc1 | i | i | i | i | i | i
CC(C(=O)NC(C)(C)C)N(C(=O)CS(=O)CC(=O)Nc1ccc(F)cc1)c1ccccc1F (centres undefined) | i | i | i | i | i | i
O=C(O)c1ccccc1NN=C1CCCCC1 | i | i | 3.4 | 138 | i | i
Oc1ccc(-c2csc(-c3c[nH]c4ccccc34)n2)c(O)c1 | i | i | 4.17 | 143.5 | i | 158.5
O=C(CCc1ccccc1)Nc1ccccc1F | nt | i | 3.46 | 144.4 | i | i
Cc1n(CC(O)COC2CCCCC2)c2ccccc2[n+]1C (centres undefined) | nt | i | i | i | i | i
Cc1ccc(/C=N/Nc2ccc(Cl)c(C(=O)O)c2)s1 | 166 | i | 8 | 143 | i | i
COc1ccccc1OCC(=O)Nc1ccccn1 | i | i | i | 129 | i | i
Cc1ccc(-n2c(SCC(=O)NCC3CCCO3)nc3n[nH]c(C)c3c2=N)cc1Cl (centres undefined) | i | i | i | i | 45.3 | i
CCC(=O)Nc1ccc(NC(=O)c2ccco2)cc1 | i | i | i | 131 | i | i
Cc1ccc(C(C(=O)NC2CCCC2)N(C(=O)CNC(=O)c2cccs2)c2cccnc2)o1 (centres undefined) | i | i | i | i | i | i
CCCNC(=O)C1CNc2ccccc2O1 (centres undefined) | i | i | i | i | i | 134
O=c1c2cc(-c3ccccc3)sc2ncn1/N=C/c1ccco1 | i | i | i | 129 | i | i
NNc1ncnc2c1cnn2-c1ccccc1 | i | i | i | i | i | i
Cc1cc(C)c2c(N)c(C(=O)Nc3ncc(C)s3)sc2n1 | i | 87 | i | i | 108 | i
CCc1ccc(NC(=O)C(=O)NCC2CCCO2)cc1 (centres undefined) | i | i | i | 131 | i | i
COCCn1c(C)cc(C2=NNC(=Nc3ccccc3F)SC2)c1C | i | 72.9 | i | i | 94.2 | i
O=C(COC(=O)c1ccccc1Cc1ccccc1)Nc1ccc(SC(F)F)cc1 | i | i | i | 132 | i | i
CCOc1cc(/C=N/N=C(N)N)ccc1OCc1ccc(Cl)cc1 | i | i | i | i | i | i
CC(=O)Nc1cc(C(=O)OCC(=O)c2ccc(Cl)cc2Cl)ccc1C | i | i | i | i | i | i
Cc1ccc(/C=N/Nc2nc(Cl)c(Cl)cc2Cl)s1 | i | i | i | 147 | i | i
COC(=O)Cc1ccc(NC(=O)c2ccccc2Cl)cc1 | i | i | i | i | i | i
SMILES | APP 5'UTR act | STAT1 blocker | NF-kB neuron act | STAT1 activator | STAT3 blocker | STAT3 act
O=C(Nc1nnc(C2CC2)s1)c1ccco1 | i | i | i | i | i | i
Clc1ccc(/C=C/c2nc3ccccc3[nH]2)c(Cl)c1 | 221 | 68 | i | i | 87 | i
CC(=O)/C(=N\Nc1ccccc1Cl)Sc1nnc(-c2ccccc2)n1-c1ccccc1 | i | i | i | i | i | i
Cc1cccc(N2CCN(C(=O)CCn3c(=S)[nH]c4cc5c(cc4c3=O)OCO5)CC2C)c1 (centres undefined) | i | i | i | i | i | i
CCOC(=O)NC1(Nc2ccc(Cl)cn2)Oc2ccccc2O1 | i | i | i | i | i | i
O=C1c2ccccc2C(=O)c2cc(S(=O)(=O)Nc3ccccc3)ccc21 | i | i | i | i | i | i
O=C(CCC1CCCN(C(=O)C2CCCC2)C1)NCc1ccc(F)c(F)c1 (centres undefined) | i | i | i | i | i | i
O=C(c1ccc2c(c1)OCO2)C1CCCN(C(=O)c2cnn(Cc3ccccc3)c2)C1 (centres undefined) | i | i | i | i | i | i
Cc1ccc(NC(=O)c2ccc3ccccc3n2)nc1 | 154.8 | i | 6.16 | 146.6 | i | 153.0
N#C/C(=C\c1ccc(Sc2ccccc2)o1)c1nc2ccccc2[nH]1 | 139 | i | i | i | i | i
CCOc1cc(/C=N/N=C2/NC(=O)C(CC(=O)O)S2)ccc1OCc1ccc(Cl)cc1Cl (centres undefined) | i | i | i | i | i | i
N/C(=N\OC(=O)c1ccco1)c1ccccc1 | 142 | i | i | 143 | i | i
Cc1ocnc1C(=O)Nc1ccc(Cl)cc1 | i | i | i | 131 | i | i
